Non-standard residues stand in square brackets, D forms with d. Residues, ends and D or L forms follow the SMILES beside them. *: point of attachment. Sta = CC(C)C[C@H](N)[C@@H](O)CC(=O)O; Isovaleryl = CC(C)CC(=O)*
What follows are compounds tested against T1, Pepsin A (Sus scrofa, UniProt P00791) (assay: Tested for time dependent inhibition constant against porcine pepsin).
How it was run: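 Porcine pepsin with synthetic heptapeptide substrate Phe-Gly-His-Phe(NO2)-Phe-Ala-Phe-OMe (Km 4.0 × 10^-5 M), followed spectrophotometrically. Enzyme preincubated with inhibitor for 10 min, and the reaction started by adding substrate. Velocities taken at apparent steady state. Inhibitor solutions generally contained 1% methanol v/v, and 10% for poorly soluble ones. IC50 converted to Ki by the Cha equation, correcting for total enzyme and S/Km.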

T1 sequence (P00791 whole entry): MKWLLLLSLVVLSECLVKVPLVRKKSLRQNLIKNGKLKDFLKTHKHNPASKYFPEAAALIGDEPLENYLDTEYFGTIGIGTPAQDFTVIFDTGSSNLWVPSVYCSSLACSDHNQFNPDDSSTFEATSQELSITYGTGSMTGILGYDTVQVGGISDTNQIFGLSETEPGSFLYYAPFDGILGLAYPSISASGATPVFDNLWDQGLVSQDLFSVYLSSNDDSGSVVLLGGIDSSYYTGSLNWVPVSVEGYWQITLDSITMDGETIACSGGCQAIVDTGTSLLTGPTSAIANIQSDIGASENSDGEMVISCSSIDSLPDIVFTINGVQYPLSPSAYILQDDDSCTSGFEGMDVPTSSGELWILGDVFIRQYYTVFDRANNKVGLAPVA

| Structure (SMILES) | Ki |
| --- | --- |
| CC(C)CC(=O)NC(C(=O)NC(CC(C)C)C(O)CC(=O)NC(C)C(=O)NC(C)C)C(C)C (stereo unspecified) | 20 nM |
| CC(C)CCNC(=O)C(CC(C)C)NC(=O)CC(O)C(CC(C)C)NC(=O)C(NC(=O)CC(C)C)C(C)C (stereo unspecified) | 4.6 nM |
| COC(=O)C(CC(C)C)NC(=O)C(C)NC(=O)CC(O)C(CC(C)C)NC(=O)C(NC(=O)CC(C)C)C(C)C (stereo unspecified) | 1.1 nM |
| COC(=O)C(Cc1ccccc1)NC(=O)C(C)NC(=O)CC(O)C(CC(C)C)NC(=O)C(NC(=O)CC(C)C)C(C)C (stereo unspecified) | 1.5 nM |
| COC(=O)[C@H](C)NC(=O)C[C@H](O)[C@H](CC(C)C)NC(=O)[C@@H](NC(=O)[C@@H](NC(=O)CC(C)C)C(C)C)C(C)C (Isovaleryl-VV[Sta]A-OMe) | 3.5 nM |

Other lines, results leading:

| Ki | Structure (SMILES) |
| --- | --- |
| 3 nM | CC(C)CCNC(=O)C(C)NC(=O)CC(O)C(CC(C)C)NC(=O)C(NC(=O)CC(C)C)C(C)C (stereo unspecified) |
| 30 nM | CC(C)CCNC(=O)C(C)NC(=O)CC(O)C(CC(C)C)NC(=O)C(C)NC(=O)CC(C)C (stereo unspecified) |

What follows are compounds tested against T1, Pepsin A (assay: Tested for time independent inhibition constant against porcine pepsin).
How it was run: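 Pepsin (porcine) cleavage of Phe-Gly-His-Phe(NO2)-Phe-Ala-Phe-OMe (Km 4.0 × 10^-5 M), monitored by spectrophotometer. Reactions started with enzyme, giving linear steady-state initial velocities. Inhibitors were usually in 1% methanol v/v, or 10% if poorly soluble. IC50 came from inhibited versus uninhibited velocity and was converted to Ki by the Cha equation, Ki = (IC50 − Et/2)(1 + S/Km)^-1.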

| Structure (SMILES) | Ki |
| --- | --- |
| COC(=O)C(C)NC(=O)CC(O)C(CC(C)C)NC(=O)C(NC(=O)CC(C)C)C(C)C (stereo unspecified) | 600 nM |
| CCOC(=O)CC(O)C(CC(C)C)NC(=O)C(NC(=O)CC(C)C)C(C)C (stereo unspecified) | 800 nM |
| CC(C)CC(=O)NC(C(=O)NC(CC(C)C)C(O)CC(=O)NC(C)C)C(C)C (stereo unspecified) | 300 nM |
| CCOC(=O)C[C@H](O)[C@H](CC(C)C)NC(=O)[C@@H](NC(=O)[C@@H](NC(=O)CC(C)C)C(C)C)C(C)C (Isovaleryl-Val-Val-[Sta]-OEt) | 10 nM |

Other lines, results leading:

| Ki | Structure (SMILES) |
| --- | --- |
| 56 nM | CC(C)CCNC(=O)CNC(=O)CC(O)C(CC(C)C)NC(=O)C(NC(=O)CC(C)C)C(C)C (stereo unspecified) |
| 68 nM | COC(=O)CNC(=O)C(C)NC(=O)CC(O)C(CC(C)C)NC(=O)C(NC(=O)CC(C)C)C(C)C (stereo unspecified) |
| 13 nM | CC(C)CCNC(=O)C(C)NC(=O)CC(O)C(CC(C)C)NC(=O)C(CC(C)C)NC(=O)CC(C)C (stereo unspecified) |
| 100 nM | CC(C)CCNC(=O)C(C)NC(=O)CC(O)C(CC(C)C)NC(=O)CNC(=O)CC(C)C (stereo unspecified) |
| 140 nM | CNC(=O)C(C)NC(=O)CC(O)C(CC(C)C)NC(=O)C(NC(=O)CC(C)C)C(C)C (stereo unspecified) |
